Screening results: PubChem, several laboratories
UBC9 SUMO inh: inhibitors of in vitro SUMOylation cascade, primary screen, biochemical, HTRF, uHTS; HTRF SUMOylation assay, SAE1/SAE2 + UBC9; inhibition, % at 35 µM; 290,000 compounds, 0.36% hits; in the data active = inhibition above about 50%, passing the limit was not always enough
Target sequence (P63279 whole entry, looked up): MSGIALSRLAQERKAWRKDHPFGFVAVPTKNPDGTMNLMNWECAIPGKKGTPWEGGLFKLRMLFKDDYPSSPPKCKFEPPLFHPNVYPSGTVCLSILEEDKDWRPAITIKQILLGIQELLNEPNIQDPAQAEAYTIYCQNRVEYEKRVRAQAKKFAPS
NALP1 yeast inh: NALP1 inflammasome inhibitors in reconstituted yeast, colorimetric, S. cerevisiae, triplicate retest | 280,000 compounds, 0.61% hits | inhibition, % at 10 µM | AID 2071, 2009 | S. cerevisiae NALP1/ASC/caspase-1 growth, X-gal OD620, 72 h; in the data active = inhibition mostly above about 24%, no sharp cut-off; inactive = mostly below about 32%
Mot1-301 SUMO: yeast Mot1-301 growth rescue at high temperature, primary screen, SUMOylation pathway inhibitor project, S. cerevisiae, ATP luminescence, 38.5C | S. cerevisiae Mot1-301 growth rescue; percent above DMSO median, 100 means doubled | growth rescue, % at 18.8 µM | 320,000 compounds, 1% hits | AID 2716, 2010;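 active = every valid replicate shows activation above 250% relative to neutral control wells; inactive = the rest, any valid replicate at or below 250%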;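 note: OY570 slx delta 5 strain wells were the positive control but not used for scaling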
DNA FID counter: compounds displacing fluorescent DNA intercalator, primary screen, artefact control for HCV NS3 helicase inhibitor project, biochemical, FID fluorescence. 290,000 compounds, 0.17% hits. DNA fluorescent intercalator displacement. AID 1845, 2009. inhibition, % at 7.9 µM; in the data active = inhibition above about 37%;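 note: 0% = vehicle and 100% = reference compound; higher means more ethidium bromide displaced from hairpin DNA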
IMP-1 inhibitor: IMP-1 metallo-beta-lactamase inhibitors, primary screen, biochemical, epi-absorbance readout, Pseudomonas aeruginosa enzyme. metallo-beta-lactamase IMP-1 (Pseudomonas aeruginosa). purified IMP-1, nitrocefin hydrolysis, epi-absorbance fluorescence. inhibition, % at 5.6 µM. 290,000 compounds, 0.45% hits. AID 1556, 2009;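 active = inhibition above the mean plus 3 SD of all compounds in the same screening run, cut at about 4.5% in these data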;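 note: 0% = IMP-1 with DMSO and 100% = DMSO wells lacking enzyme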
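System: purified recombinant IMP-1 beta-lactamase. Medium: Zinc- and detergent-supplemented HEPES buffer, pH 7.1. Compound: one 5.6 µM dose […]. Schedule: 15 min preincubation plus 25 min reaction at 25 °C. Technique: Epi-absorbance fluorescence, 480 nm excitation, 530 nm emission.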
VIM-2 inhibitor: VIM-2 metallo-beta-lactamase inhibitors, primary screen, biochemical, epi-absorbance readout, Pseudomonas aeruginosa enzyme | AID 1527, 2009 | inhibition, % at 5.6 µM | 290,000 compounds, 0.89% hits | purified VIM-2, nitrocefin hydrolysis, epi-absorbance fluorescence;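 active = inhibition above the mean of all tested compounds plus 3 SD, cutoff set per screening run, cut at about 7.5% in these data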;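 note: red hydrolysis product quenches plate fluorescence so inhibitors raise well fluorescence; 0% = enzyme with DMSO and 100% = DMSO without enzyme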
* = called active by the depositor; nt = no result given; + = active, no number. The list is not random: actives were taken first. Their share in the collection is about 2.9%.

SMILES	UBC9 SUMO inh	NALP1 yeast inh	Mot1-301 SUMO	DNA FID counter	IMP-1 inhibitor	VIM-2 inhibitor
CNCc1ccccc1Sc1cc(O)ccc1O	15.9	56.0*	183.9	-7.4	2.9	1.1
Cn1cnnc1SCc1ccc(C(=O)N/N=C/c2cccs2)cc1	2.5	3.0	2.8	-10.6	-2.2	-1.1
CN(NC(=O)c1ccco1)c1nc2ccccc2nc1C(F)(F)F	-5.0	-3.9	81.3	-1.0	-1.5	1.2
CCN(CC)C(=O)C1CCCN(c2ccc([N+](=O)[O-])cc2/C=N/NC(=O)c2ccc([N+](=O)[O-])cc2)C1 (stereo not drawn)	13.7	-2.2	-13.7	0.0	-2.6	-6.0
COc1ccc(-c2nc(-c3ccccc3)ncc2S(C)(=O)=O)cc1	23.4	-2.6	-5.3	-4.8	-0.8	-0.6
Cc1ccc(Nc2nc(N)nc(CSc3nc(C)cc(C)n3)n2)cc1	5.4	11.1	-3.0	-20.9	4.9*	0.7
COc1ccc(/C=C/c2nc3ccccc3n2Cc2ccc(OC)c(OC)c2)cc1	-3.1	13.0	353.1*	-26.2	-2.2	-0.6
COc1ccc(NC(=O)CCOc2ccccc2C)cc1S(=O)(=O)N1CCCCC1	nt	nt	-16.2	nt	nt	nt
C#CCOCCOCCOCCNc1nc(N2CCN(C(=O)Cn3cc(CCCN=C(N)N)nn3)CC2)nc(N2CCN(C(=O)Cn3cc(CCCN=C(N)N)nn3)CC2)n1	11.8	12.1	nt	25.7	3.6	-1.8
O=C(CC(CC(=O)c1ccccc1)c1ccccc1)c1ccccc1	-1.8	5.2	9.4	-30.2	-1.9	-3.4
Cc1c(Cl)sn(-c2ccc(Cl)cc2)c1=O	22.1	98.0*	nt	-2.1	-1.7	-1.1
OC(COc1ccc2ccccc2c1)CN1CCN(c2ccc(F)cc2)CC1 (stereo not drawn)	11.9	44.1*	9.8	3.0	0.2	-1.7
CCOC(=O)c1cnc2c(cnn2C)c1NCCCN(C)C	19.3	-5.0	nt	14.2	-2.2	8.4*
CCc1cccc(NS(=O)(=O)c2ccc3c(c2)NC(=O)CC(=O)N3)c1	0.6	35.9*	565.3	-1.9	-1.9	-3.6
Cc1cc(=O)oc2ccc(OCC(=O)NCc3ccco3)cc12	-4.9	6.4	-9.2	-5.8	-4.1	-4.2
COc1cccc(-c2nnc3sc(C4CCCCC4)nn23)c1	17.3	36.8*	38.3	-3.8	-0.1	-2.0
COc1ccc(C(=O)NC(=S)Nc2cccc3cc(O)ccc23)cc1OC	6.5	10.5	-2.5	-19.5	4.5*	-0.4
CCc1nc(NCCCN2CCOCC2)c2oc3ccccc3c2n1	-0.9	1.2	nt	7.3	-2.6	11.0*
CC(C)N1CCC2(CC1)N=C(c1ccc3c(c1)OCO3)CC(c1cc(Cl)ccc1O)N2 (stereo not drawn)	17.1	68.0*	790.7	7.1	-4.7	-3.2
C#CCOCCOCCOCCNc1nc(N2CCN(C(=O)[C@H](Cc3ccc(O)cc3)n3cc([C@@H](N)C(C)CC)nn3)CC2)nc(N2CCN(C(=O)[C@H](CCCCN)n3cc([C@@H](N)CC(C)C)nn3)CC2)n1 (stereo partly drawn)	18.2	2.8	-5.9	42.9*	0.5	0.4
CC(C)(Oc1ccc(Cl)cc1)C(=O)NCc1n[nH]c(=O)c2ccccc12	nt	nt	4.4	nt	nt	nt
CC(=O)NN1C(=O)c2ccc(Oc3cccc([N+](=O)[O-])c3)cc2C1=O	10.7	1.3	220.4	0.7	6.0*	6.4
COCCCn1c(-c2ccc(Cl)cc2)n[nH]c1=S	-6.6	8.1	-6.0	-10.2	-3.2	5.7
N#Cc1ccc(NC(=O)Nc2ccc(Cl)cc2)cc1	2.6	71.4*	-19.6	11.1	-2.8	-3.5
Cc1c(NC(=S)N/N=C/c2ccc(Br)cc2)c(=O)n(-c2ccccc2)n1C	19.3	nt	-5.7	-32.0	-3.6	0.5
SMILES	UBC9 SUMO inh	NALP1 yeast inh	Mot1-301 SUMO	DNA FID counter	IMP-1 inhibitor	VIM-2 inhibitor
COCCNC(=O)CSc1ncnc2sccc12	18.0	38.5*	-7.1	-3.7	0.4	1.3
CCOC(=O)N1CCN(C(=O)c2cccn3c(=O)c4cc(Br)ccc4nc23)CC1	51.2*	-2.3	-10.7	-11.1	-0.5	-1.7
COc1cc(/C=C2/SC(=S)N(CC(=O)O)C2=O)ccc1OCC(=O)Nc1ccc(C)c(C)c1	26.8	9.9	-6.8	-31.9	7.5*	-0.8
CC(C)Nc1ccc(Nc2ccnc3cc4ccccc4cc23)cc1	-31.3	7.4	183.3	72.7*	-2.5	1.1
CN(CC1CCCO1)S(=O)(=O)c1ccc(C(=O)Nc2ccccc2F)cc1 (stereo not drawn)	18.5	18.7	0.7	-17.4	-1.9	-1.8
N#Cc1c(N)sc(=S)c2c1CCN(Cc1ccccc1)C2	66.6*	25.2	nt	nt	nt	nt
Cc1cc(CNC(=O)C2(C(F)(F)F)C/C(=C\Cc3ccccc3)CCCO2)nn1C (stereo not drawn)	nt	nt	-0.1	nt	nt	nt
COc1ccc(N2CCOCC2)c(NC(=O)c2cccs2)c1	0.9	14.7	-20.6	-26.9	1.3	0.4
Cc1ccc(C(=O)Nc2ccc(N3CCN(C)CC3)cc2)cc1	20.6	27.9	3.2	2.9	-6.6	9.7*
CCCNC(=O)c1ccccc1NC(=O)c1ccc(CSc2ccccc2)cc1	-14.3	33.0	358.1*	5.6	-0.1	0.0
Cc1ccc(S(=O)(=O)N2c3ccccc3CC2C)cc1 (stereo not drawn)	3.8	12.9	68.3	-7.4	-1.2	-3.6
COc1ccc(-c2nnn(CC(=O)NC3CCCc4ccccc43)n2)cc1OC (stereo not drawn)	27.6	42.2*	4.7	-1.4	1.7	-3.6
Clc1ccc(-c2noc(CCCc3ccccc3)n2)cc1	8.6	-2.8	-7.7	-1.1	-4.0	-1.0
Cc1c(N=NC2=C(O)CCCC2=O)c(=O)n(-c2ccccc2)n1C	8.6	-37.9	-16.8	-10.7	-2.5	-7.0
O=C(OC[C@H]1O[C@@H](OC(=O)c2cc(O)c(O)c(OC(=O)c3cc(O)c(O)c(O)c3)c2)[C@H](OC(=O)c2cc(O)c(O)c(OC(=O)c3cc(O)c(O)c(O)c3)c2)[C@@H](OC(=O)c2cc(O)c(O)c(OC(=O)c3cc(O)c(O)c(O)c3)c2)[C@@H]1OC(=O)c1cc(O)c(O)c(OC(=O)c2cc(O)c(O)c(O)c2)c1)c1cc(O)c(O)c(OC(=O)c2cc(O)c(O)c(O)c2)c1	nt	nt	-29.0	nt	nt	nt
Cc1cc(SCC(=O)Nc2c(C)n(C)n(-c3ccccc3)c2=O)n2c(nc3ccccc32)c1C#N	nt	nt	nt	-1.9	-1.5	22.5*
Cc1cc(NCCN2CCOCC2)n2nc(C)c(-c3ccc(Cl)cc3)c2n1	17.8	10.9	53.3	7.7	-4.8	-2.5
Cc1ccc(C(C)C)cc1OCCCCN1CCCC1	-10.9	-3.2	320.1*	13.2	-2.3	-3.2
CC12CN3CC(C)(CN(C1)C3c1ccc3c(c1)OCO3)C2O (stereo not drawn)	-1.2	nt	+	-3.4	-1.0	0.5
Cc1cc(=O)oc2cc(OCC(O)Cn3ccnc3)ccc12 (stereo not drawn)	21.6	29.8	-8.8	-2.3	-1.6	10.5*
COc1cccc(CC2(CO)CCN(Cc3cccn3-c3cccnc3)CC2)c1	2.3	-10.8	-0.3	12.7	-1.9	-4.3
Cc1c(C(=O)NCc2ccccn2)oc2ccc(Br)cc12	nt	nt	24.0	nt	nt	nt
CC1=C(C)CC(C(=O)NCc2c(F)cccc2Cl)C(C(=O)O)C1 (stereo not drawn)	3.7	17.1	22.8	-8.4	0.0	3.7
